Among the data in PubChem BioAssay are viability, differential viability (reversal) and inhibition values, retold here.

As usually defined, the viability is a read-out of living cells in per cent, often relative to untreated cells. Usually inhibition stands for the drop in the measured response relative to a control, in per cent.

Experiment [1] in a line: HUVEC growth inhibition – cell-based, human, primary screen (AID 575;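 active = viability at or below 30% in both replicate assays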;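 note: 100% = median of untreated cell wells with 0.1% DMSO on each plate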). The conditions noted are these: HUVEC proliferation, CellTiter-Glo luminescence, 72 h; at 10 µM; stronger effect = lower value. The essentials:
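system = HUVEC primary cells | amount = 1250 cells/well | buffer or medium = supplemented EBM, 2% fetal bovine serum | dosing = single-point 10 µM, DMSO 0.1% final | times = 72 h compound incubation | detection = CTG luminescence | read-out = % viability relative to median vehicle-well signal on each plate | control set = vehicle and MePR control wells | format = collagen-coated 384-well format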
(In general: ATP-based viability assays read luminescence as a measure of living cells.)

Experiment [2] in a line: H69AR cell proliferation blockers – human, duplicate replicates, primary screen (AID 580).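 Note: 100% = mean luminescence of untreated wells and 0% = no signal.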 The conditions noted are these: H69AR lung tumor cells viability, ATP luminescence, 72 h; at 10 µM; stronger effect = lower value.
Experiment [3] is described as follows: MRP1 drug-resistance reversers in H69AR cells – cell-based, doxorubicin co-treatment, pilot screen (AID 601;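 active = viability loss from added drug above about 55%, and viability with drug at most 40%, in both replicates, limit read from the data, passing the limit was not always enough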). The conditions noted are these: CellTiter-Glo, 72 h, at 10 µM; for differential viability (reversal): stronger effect = higher value.
Experiment [4] is described as follows: yeast transport mutant growth inhibition pilot in 384-well plates, post-Golgi transport modulator project (AID 636; in the data active = inhibition above about 31%). The conditions noted are these: absorbance 615 nm, about 18 h, stronger effect = higher value.
Experiment [5] is described as follows: growth suppression of yeast trafficking mutant, preliminary HTS, modulators of trafficking downstream of Golgi apparatus project, 1536-format plate, OD 615 nm (AID 637; in the data active = inhibition above about 30%). To be noted: yeast transport mutant growth, absorbance 615 nm, 18 h; stronger effect = higher value.
The mark [6] stands for this setting: H69AR cells + 2 uM doxorubicin, measured here: viability with 2 uM doxorubicin, stronger effect = lower value.
The mark [7] stands for this setting: H69AR cells, compound alone cytotoxicity.

The source made the active and inactive calls.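 Rule for the calls, unless noted: active = viability at or under a set limit in both replicates, limit being median viability minus 3 SD (cut at about 48% in these data, passing the limit was not always enough); inconclusive = at or under the limit in just one replicate; inactive = at or above the limit in both replicates.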

Take `Cc1cc(NC(=O)CCC(=O)N(CC2CCCO2)C(C(=O)NC2CCCC2)c2ccccc2C)no1` (stereo not drawn): the viability in experiment [1] is 86.4% (inactive); in experiment [2], 96.7% (inactive); in experiment [3] (setting [6]), 83.2%; in experiment [3] (setting [7]), 96.7%. In experiment [3] (H69AR cells + 2 uM doxorubicin), the differential viability (reversal) was 13.5% (inactive). In addition, the inhibition in experiment [4] was -2.11% (inactive); in experiment [5], 5.4% (inactive).
`CCN(CC)c1ccc2c(c1)C(=O)N(C)C2=O`: the viability was 71.6% (inactive) in experiment [1], 84.6% (inactive) in experiment [2], 82.4% in experiment [3] (setting [6]) and 84.6% in experiment [3] (setting [7]). Further, in experiment [3] (H69AR cells + 2 uM doxorubicin), the differential viability (reversal) was 2.22% (inactive). In addition, the inhibition in experiment [4] was -0.66% (inactive); in experiment [5], 1.9% (inactive).
As for `Cn1cnc2c1c(=O)n(Cc1cccc(Br)c1)c(=O)n2C`, the viability is 90.3% (inactive) in experiment [1], 86.9% (inactive) in experiment [2], 82.6% in experiment [3] (setting [6]) and 86.9% in experiment [3] (setting [7]). For the same compound, the differential viability (reversal) in experiment [3] (H69AR cells + 2 uM doxorubicin) is 4.32% (inactive). In addition, the inhibition was -4% (inactive) in experiment [4] and 5.24% (inactive) in experiment [5].
For `Oc1cccc2ccc(Nc3ccccn3)nc12`, the viability is 2.4% (active) in experiment [1], 1.99% (active) in experiment [2], 1.5% in experiment [3] (setting [6]) and 1.99% in experiment [3] (setting [7]). Moreover, in experiment [3] (H69AR cells + 2 uM doxorubicin), the differential viability (reversal) is 0.495% (inactive). The inhibition in experiment [4] is -4.16% (inactive); in experiment [5] it was 2.22% (inactive).
Consider `CCCCNC(=O)C(C#N)c1nc2ccccc2nc1N1CCCC1` (stereo not drawn), for which the viability in experiment [1] was 89.2% (inactive); in experiment [2], 100% (inactive); in experiment [3] (setting [6]), 102%; in experiment [3] (setting [7]) it was 100%. The differential viability (reversal) in experiment [3] (H69AR cells + 2 uM doxorubicin) was -1.2% (inactive). The results for the inhibition in experiment [4] and in experiment [5] were -4.93% (inactive) and -4.29% (inactive), respectively.
Take `CCCn1c(SCC(=O)Nc2ccccc2C(=O)OCC)nc2c1c(=O)n(C)c(=O)n2C`: the viability in experiment [1] was 102% (inactive); in experiment [2], 95.7% (inactive); in experiment [3] (setting [6]) it was 93.1%; in experiment [3] (setting [7]), 95.7%. Further, the differential viability (reversal) in experiment [3] (H69AR cells + 2 uM doxorubicin) was 2.55% (inactive). For the same compound, the inhibition in experiment [4] is -8% (inactive); in experiment [5] it was -3.02% (inactive).
With `COc1ccc(OC)c(S(=O)(=O)NCCO)c1`, the viability in experiment [1] was 87.5% (inactive); in experiment [2], 95.2% (inactive); in experiment [3] (setting [6]), 80.7%; in experiment [3] (setting [7]), 95.2%. Also, in experiment [3] (H69AR cells + 2 uM doxorubicin), the differential viability (reversal) is 14.5% (inactive). For the same compound, the results for the inhibition in experiment [4] and in experiment [5] were -2.34% (inactive) and 6.35% (inactive), respectively.
On to `c1ccc(-c2noc(-c3cccnc3)n2)nc1`, for which the viability in experiment [1] was 84.8% (inactive); in experiment [2], 72.1% (inactive); in experiment [3] (setting [6]), 67.5%; in experiment [3] (setting [7]) it was 72.1%. For the same compound, the differential viability (reversal) in experiment [3] (H69AR cells + 2 uM doxorubicin) was 4.56% (inactive). Also, the inhibition in experiment [4] is -3.77% (inactive); in experiment [5] it was 6.67% (inactive).
On to `COc1ccc(Cl)cc1Nc1nc(NCCO)nc(N2CCCC2)n1`, for which the viability is 55.1% (inactive) in experiment [1], 89.3% (inactive) in experiment [2], 99.6% in experiment [3] (setting [6]) and 89.3% in experiment [3] (setting [7]). Also, in experiment [3] (H69AR cells + 2 uM doxorubicin), the differential viability (reversal) was -10.3% (inactive). In addition, the inhibition is -7.57% (inactive) in experiment [4] and 8.41% (inactive) in experiment [5].
For `COc1cc(NC(=O)Cc2ccccc2OC)cc(OC)c1`, the viability in experiment [1] is 96.9% (inactive); in experiment [2] it was 95.7% (inactive); in experiment [3] (setting [6]), 92%; in experiment [3] (setting [7]), 95.7%. Besides, the differential viability (reversal) in experiment [3] (H69AR cells + 2 uM doxorubicin) was 3.67% (inactive). Also, the inhibition in experiment [4] was 0.27% (inactive); in experiment [5], -6.67% (inactive).
On to `O=C(C1CC2CCC1C2)N1CCN(Cc2ccc3c(c2)OCO3)CC1` (stereo not drawn), for which the viability in experiment [1] was 103% (inactive); in experiment [2], 99.2% (inactive); in experiment [3] (setting [6]), 85.3%; in experiment [3] (setting [7]), 99.2%. Besides, the differential viability (reversal) in experiment [3] (H69AR cells + 2 uM doxorubicin) is 13.9% (inactive). Also, the inhibition in experiment [4] is -4.68% (inactive); in experiment [5] it was 3.33% (inactive).
On to `O=C(Cc1nn[nH]n1)NCCC1=CCCCC1`, for which the viability was 82.8% (inactive) in experiment [1], 95.7% (inactive) in experiment [2], 91.1% in experiment [3] (setting [6]) and 95.7% in experiment [3] (setting [7]). Besides, the differential viability (reversal) in experiment [3] (H69AR cells + 2 uM doxorubicin) is 4.6% (inactive). The inhibition is -1.04% (inactive) in experiment [4] and -4.76% (inactive) in experiment [5].
On to `Cn1c(=O)c2ncn(CC(=O)NCCOc3ccccc3)c2n(C)c1=O`, for which the viability is 108% (inactive) in experiment [1], 91.9% (inactive) in experiment [2], 84.2% in experiment [3] (setting [6]) and 91.9% in experiment [3] (setting [7]). Also, the differential viability (reversal) in experiment [3] (H69AR cells + 2 uM doxorubicin) was 7.6% (inactive). Also, the inhibition is 0.39% (inactive) in experiment [4] and 5.71% (inactive) in experiment [5].
In the case of `COc1ccc(Cl)cc1-c1n[nH]c(=S)o1`, the viability in experiment [1] was 86.9% (inactive); in experiment [2], 95.5% (inactive); in experiment [3] (setting [6]) it was 81.8%; in experiment [3] (setting [7]), 95.5%. The differential viability (reversal) in experiment [3] (H69AR cells + 2 uM doxorubicin) was 13.7% (inactive). The results for the inhibition in experiment [4] and in experiment [5] were -6.4% (inactive) and -1.27% (inactive), respectively.
